Among all 130,000 compounds or so, about 900 (0.69%) were called active. For the sample, actives were picked, then their nearest neighbours and some compounds at random. Unmarked numbers belong to inactive results.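 Rule for the calls: active = inhibition above a set limit, placed 3 SD over the median of all compounds (cut at about 26% in these data); inactive = the rest.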

This test can be described thus: compounds extending yeast replicative lifespan, primary screen, S. cerevisiae, OD615 (AID 775).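 Note: 0% = nicotinamide-treated wells and 100% = cells grown without nicotinamide.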 Conditions: S. cerevisiae growth with nicotinamide, at 10 µM, hits give high values, deaD strain in restrictive glucose medium. The procedure, abridged:
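Material: Modified budding yeast, DeaD strain | Medium: Restrictive glucose medium | Probe or stimulus: 1.5 mM nicotinamide | Dosing: Single dose 10 µM compound, 0.25% DMSO | Times: 48 h at 30 °C | Technique: OD615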
Take `C/C(=N/NC(=O)CSc1ccccn1)c1ccc([N+](=O)[O-])cc1`: the inhibition of the nicotinamide effect is 1.62%.
The figure for `CCN(CC)CCn1c(/N=C/c2cc(Br)ccc2O)nc2ccccc21` is 37.7% (active).
For the compound `CCOC(=O)C(C)Sc1nnc(CSc2nc3nc(C)cc(C)n3n2)o1` (stereo not drawn), the inhibition of the nicotinamide effect was -1.15%.
As for `Cc1cc(C(=O)COc2ccccc2[N+](=O)[O-])c(C)n1-c1cccc(S(=O)(=O)N2CCOCC2)c1`, the inhibition of the nicotinamide effect is 1.02%.
To `CC12CN3CC(C)(CN(C1)C3c1ccc(Cl)cc1Cl)C2=O` (stereo not drawn) belongs 30.1% (active).
The figure for `O=C(O)C1CC(=O)N(Cc2cccnc2)C1` (stereo not drawn) is -1.28%; for `N#C/C(=C\c1ccccc1C(F)(F)F)C(=O)Nc1ccccc1F` it is 6.56%; for `CSCc1ccc(C(=O)Nc2cc(C)cc(C)c2)cc1` it is 1.95%.
The figure for `O=C1/C(=C\c2cccnc2)CN(Cc2ccccc2)C/C1=C\c1cccnc1` is 54.9% (active).
`O=C(/C=C\NCC(=O)c1ccccc1)c1ccccc1`: the inhibition of the nicotinamide effect is 3.73%.
To `COc1cc(C(=O)Nc2cc(C(F)(F)F)ccc2N2CCOCC2)ccc1O` belongs -3.94%; to `Cc1cccc(N2Cc3ccccc3C2=NC(=O)c2ccc(Cl)nc2)c1`, 34.6% (active).
To `COc1ccc(-c2cc(C(F)(F)F)nc(SCC(=O)Nc3ccc4c(c3)OCO4)n2)cc1OC` belongs 3.91%.
In the case of `Cc1nnc(-c2ccc(Oc3ccc(C)c(C)c3)c([N+](=O)[O-])c2)o1`, the inhibition of the nicotinamide effect was -6.06%.
Regarding `C/C(=N\c1nc2ccccc2n1C)c1cc(Cl)ccc1O`, the inhibition of the nicotinamide effect was -13.3%.
To `O=C(c1cccc(S(=O)(=O)N2CCOCC2)c1)N1CCOCC1` belongs 4.86%; to `COc1ccc(C(=O)COC(=O)c2ccc3ccccc3n2)cc1`, -4.94%.
The figure for `Cc1ccc(NN=C2C(=O)OC(C)(C)OC2=O)c(C)c1` is -2.15%; for `CCCN1Cc2cccc(C(=O)NCc3ccccc3)c2C1=O` it is -14.6%.
To `CC(=C1C(=O)c2ccccc2C1=O)N1CCN(c2ccccn2)CC1` belongs 54.4% (active).
As to `O=C(CCCN1C(=O)/C(=C/c2ccco2)SC1=S)Nc1ccccc1`, the inhibition of the nicotinamide effect is 4.28%.
The figure for `O=C(Cc1cccc2ccccc12)NCCC1=CCCCC1` is 10.1%.
The figure for `Cc1ccc(C)c2[nH]c(=O)c(CCNC(=O)c3cccs3)cc12` is -0.37%; for `Cc1ccc(CC(=O)Nc2ccc(OC(F)F)c(Cl)c2)cc1C` it is 0.1%; for `O=C(/C=C/c1ccc([N+](=O)[O-])cc1)NCCSCc1ccco1` it is -1.15%.
Take `O=C(COC(=O)/C=C/c1nc2ccccc2s1)Nc1ccccc1Oc1ccccc1`: the inhibition of the nicotinamide effect was -1.04%.
To `O=C(NCc1ccccc1Cl)C1CCC(CNc2c(N3CCCCC3)c(=O)c2=O)CC1` (stereo not drawn) belongs 3.91%; to `O=C(NCC1CCCO1)c1ccc2ccccc2n1` (stereo not drawn), -8.01%; to `CC1(C)CC(=O)C(N=Nc2ccc(S(=O)(=O)N3CCCCCC3)cc2)=C(O)C1`, -0.81%.
To `O=C(OCc1ccc(Br)cc1)c1cccc(-c2nnc(-c3ccccc3)o2)c1` belongs 10.4%; to `CCC1=NN(C(=O)Cc2ccc([N+](=O)[O-])cc2)C(O)(c2ccc(Br)cc2)C1` (stereo not drawn), 3.83%; to `COC(=O)/C(C#N)=C/c1occc1C`, -5.74%.
On to `O=C(CS(=O)(=O)Cc1ccccc1)NCC1CCCO1` (stereo not drawn), for which the inhibition of the nicotinamide effect is 46.3% (active).
The figure for `Cc1ccc(NC(=O)CCC(=O)N/N=C/c2ccco2)c(C)c1` is 0.43%; for `Cc1cc(=O)[nH]c(SCC(N)=O)c1C#N` it is -13.6%.
The figure for `CCCCN(C)c1ccc([N+](=O)[O-])cc1` is 0.62%.
The figure for `O=C(OC1CCOC1=O)c1cccc(S(=O)(=O)Nc2ccc(F)cc2)c1` (stereo not drawn) is 1.4%; for `CN(c1ccccc1)S(=O)(=O)c1cccc(NC(=O)Cc2c(F)cccc2Cl)c1` it is 1.53%; for `COc1cc(OC)nc(S(C)(=O)=O)n1` it is 2.39%.
For `O=C(Nc1ccc2ccccc2c1)/C(=C/c1cccc(Br)c1)NC(=O)c1ccco1`, the inhibition of the nicotinamide effect is -1.18%.
To `COC(=O)c1ccccc1OCC(=O)N1CCN(c2ccc(Cl)cc2)CC1` belongs -19.3%.
To `O=C(CN1C(=O)CCC1=O)Nc1ccc(S(=O)(=O)N2CCOCC2)cc1` belongs -14.7%.
To `O=C(/C=C/c1ccccc1[N+](=O)[O-])NCC1CCCO1` (stereo not drawn) belongs 1.94%; to `O=c1nc2s/c(=C\c3ccco3)c(=O)n2nc1Cc1ccccc1`, 26.9% (active); to `COc1ccc(-n2c(C)cc(C(=O)COC(=O)c3cc(OC)c(OC)cc3NC(=O)c3cccs3)c2C)cc1`, 1.08%.
As for `CCCn1c(=O)c2c(C(F)(F)F)cc(-c3cccs3)nc2n(CCC)c1=O`, the inhibition of the nicotinamide effect was 3.84%.
To `O=C(CN1C(=O)NC2(CCCCCC2)C1=O)NCc1cccs1` belongs 7.48%.
To `CCN(CC)c1ccc([N+](=O)[O-])cc1C(=O)O` belongs 4.32%; to `CC(C)Cc1nn2c(=O)cc(O)nc2s1`, 47.1% (active); to `Cc1cc(NS(=O)(=O)c2ccc(NC(=S)NC(=O)c3ccc(F)cc3Cl)cc2)no1`, -5.54%.
The figure for `NS(=O)(=O)c1ccc(CNC(=O)c2ccc(Cl)cc2[N+](=O)[O-])cc1` is 3.9%.
As for `O=C(/C=C/Sc1ncn[nH]1)c1ccc(Cl)cc1`, the inhibition of the nicotinamide effect was 44.7% (active).
To `Cc1ccc(OCCOCCOc2ccc(Br)cc2/C=N\NC(=O)c2ccncc2)cc1` belongs -1.41%.
Take `NC(=S)N/N=C/c1coc2cc(Cl)ccc2c1=O`: the inhibition of the nicotinamide effect is 38.1% (active).
With `COc1ccc(-n2c(=S)[nH]c3sc4c(c3c2=O)CCc2ccccc2-4)cc1`, the inhibition of the nicotinamide effect was 8.03%.
The figure for `O=C(Cc1coc2ccc3ccccc3c12)NCc1cccs1` is -1.99%; for `COc1ccc(CC(=O)Nc2ccc3c(c2)CCC3)cc1S(=O)(=O)N1CCOCC1` it is 61% (active).
Regarding `NC(=O)c1ccccc1N=Cc1ccc2ccccc2c1`, the inhibition of the nicotinamide effect is 8.87%.
To `Cc1c(NC(=S)NCc2ccc(F)cc2)cccc1[N+](=O)[O-]` belongs 0.2%; to `Cc1nc2ccccc2n1CC(=O)N/N=C/c1cccs1`, 2.27%; to `COC(=O)c1ccc(NC(=O)Nc2ccc(C)cc2)cc1`, -13.6%.
To `CCN(CC)S(=O)(=O)c1cccc(-c2n[nH]c(=S)n2/N=C/c2ccc(C(=O)OC)cc2)c1` belongs -2.04%.
To `Cc1c(NS(=O)(=O)c2ccc(NC3CCCC3)c([N+](=O)[O-])c2)c(=O)n(-c2ccccc2)n1C` belongs -2.8%.

The record behind these values is PubChem BioAssay AID775 (SRMLSC, 2007).
